ChEMBL document CHEMBL1250492, “Development of isoniazid-NAD truncated adducts embedding a lipophilic fragment as potential bi-substrate InhA inhibitors and antimycobacterial agents” (Eur J Med Chem, 2010)
“And” between values parts separate entries of the source, which are not always exact repeats. Equal entries are not always repeated.

Experiments:
[1] = test system: Mycolicibacterium smegmatis; assay: Antimycobacterial activity against Mycobacterium smegmatis after 24 hrs by MTT assay; format: functional, organism-based
Procedure, shortened: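 MTT (1 mg/ml solution) was then added for a further 24 h, followed by DMF:20% SDS (1:2) solubilization and A570 reading. MIC is the lowest concentration blocking visible growth, and IC50 was fitted by non-linear regression. DMSO stocks were at 100× the top concentration. Isoniazid served as positive control.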

[2] = target: T1, Enoyl-[acyl-carrier-protein] reductase [NADH] (Mycobacterium tuberculosis) (UniProt P9WGR1); assay: Inhibition of Mycobacterium tuberculosis InhA expressed in Escherichia coli at 100 uM after 5 mins
T1 sequence (whole entry): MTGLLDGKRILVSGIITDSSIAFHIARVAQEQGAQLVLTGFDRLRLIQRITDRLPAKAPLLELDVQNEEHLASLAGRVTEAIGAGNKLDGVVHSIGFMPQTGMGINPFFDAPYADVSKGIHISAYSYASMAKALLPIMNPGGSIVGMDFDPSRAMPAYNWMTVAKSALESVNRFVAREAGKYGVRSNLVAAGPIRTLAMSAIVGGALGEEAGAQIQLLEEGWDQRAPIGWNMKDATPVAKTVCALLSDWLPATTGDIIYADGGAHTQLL
Procedure, shortened: (§1)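 Recombinant M. tuberculosis InhA, E. coli-expressed and purified, at 70 nM. Pre-incubated with compound for 5 min or 2 h in 30 mM PIPES, 150 mM NaCl, pH 6.8, 25 °C, with 0.5% final DMSO. The reaction was started with trans-2-decenoyl-CoA plus NADH and followed by NADH oxidation at 340 nm, 25 °C. Initial rates were compared with a ligand-free control, giving % inhibition. Run in triplicate.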

[3] = test system: Mycobacterium tuberculosis; assay: Antimycobacterial activity against Mycobacterium tuberculosis after 24 hrs by MTT assay; format: functional, organism-based
Procedure, shortened: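 MTT was then added for a further 24 h, followed by DMF:20% SDS (1:2) solubilisation and A570 read-out. MIC was the lowest concentration stopping visible growth versus untreated bacilli. IC50 came from non-linear regression. DMSO stocks were at 100× the top concentration.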

[4] = target: T1, Enoyl-[acyl-carrier-protein] reductase [NADH] (Mycobacterium tuberculosis); assay: Inhibition of Mycobacterium tuberculosis InhA expressed in Escherichia coli at 100 uM after 2 hrs; procedure, shortened: as §1
[5] = target: T1, Enoyl-[acyl-carrier-protein] reductase [NADH] (Mycobacterium tuberculosis); assay: Inhibition of Mycobacterium tuberculosis InhA expressed in Escherichia coli at 20 uM after 5 mins; procedure, shortened: as §1
[6] = target: T1, Enoyl-[acyl-carrier-protein] reductase [NADH] (Mycobacterium tuberculosis); assay: Inhibition of Mycobacterium tuberculosis InhA expressed in Escherichia coli at 20 uM after 2 hrs; procedure, shortened: as §1
[7] = target: T1, Enoyl-[acyl-carrier-protein] reductase [NADH] (Mycobacterium tuberculosis); assay: Inhibition of Mycobacterium tuberculosis InhA expressed in Escherichia coli at 10 uM after 5 mins; procedure, shortened: as §1
[8] = target: T1, Enoyl-[acyl-carrier-protein] reductase [NADH] (Mycobacterium tuberculosis); assay: Inhibition of Mycobacterium tuberculosis InhA expressed in Escherichia coli at 1 uM after 5 mins
[9] = target: T1, Enoyl-[acyl-carrier-protein] reductase [NADH] (Mycobacterium tuberculosis); assay: Inhibition of Mycobacterium tuberculosis InhA expressed in Escherichia coli at 10 uM after 2 hrs; procedure, shortened: as §1
[10] = target: T1, Enoyl-[acyl-carrier-protein] reductase [NADH] (Mycobacterium tuberculosis); assay: Inhibition of Mycobacterium tuberculosis InhA expressed in Escherichia coli at 1 uM after 2 hrs
[11] = Mycolicibacterium smegmatis, 24 h

| Compound | IC50 [1, 11] | inhibition [2] | IC50 [1] | IC50 [3] | further results |
| --- | --- | --- | --- | --- | --- |
| CCCCCCCCCc1ccc(-c2cccc(C3(O)NC(=O)c4cnccc43)c2)cc1 (centres undefined) | 1800 µM | 17% | – | – | – |
| CCCCCCCCCCCCOc1cccc(C(=O)C2C=CN(CC(=O)OCC)C=C2C(N)=O)c1 (centres undefined) | – | 6% | – | – | – |
| CCCCCCCCCCCCc1cccc(C2(O)NC(=O)c3cnccc32)c1 (centres undefined) | 47 µM | 4% | 78 µM | 9.8 µM | – |
| CCCCCCCCCCCCOc1cccc(C2(O)NC(=O)c3cnccc32)c1 (centres undefined) | – | 41% | 68 µM and 156 µM | 156 µM | inhibition [4]: 80% |
| O=C1NC(O)(c2cccc(Br)c2)c2ccncc21 (centres undefined) | > 5000 µM | 20% | – | – | – |
| CCCCCCCCCCCCc1cccc(C2(O)NC(=O)c3c[n+](CC(=O)OCC)ccc32)c1 (centres undefined) | – | 91% | 3.2 µM and 9.8 µM | 39 µM | inhibition [5]: 40%; inhibition [6]: 28%; inhibition [7]: 19% |
| CCCCCCCCCCCCc1cccc(C(=O)C2C=CN(CC(=O)OCC)C=C2C(N)=O)c1 (centres undefined) | 5.3 µM | – | 9.8 µM | 9.8 µM | inhibition [7]: 25% |
| CCCCCCCCc1cccc(C2(O)NC(=O)c3cnccc32)c1 (centres undefined) | – | 9% | 4.5 µM and 19.5 µM | 19.5 µM | – |
| CCCCCCCCCCCCOc1cccc(C2(O)NC(=O)c3c[n+](CC(=O)OCCCO)ccc32)c1 (centres undefined) | – | 30% | – | – | – |
| NC(=O)C1=CN([C@@H]2O[C@H](COP(=O)(O)OP(=O)(O)OC[C@H]3O[C@@H](n4cnc5c(N)ncnc54)[C@H](O)[C@@H]3O)[C@@H](O)[C@H]2O)C=C[C@@H]1C(=O)c1ccncc1 | – | – | – | – | inhibition [8]: 67%; inhibition [9]: 97%; inhibition [10]: 87%; inhibition [7]: 92% |
| NNC(=O)c1ccncc1 [ISONIAZID] | – | – | 7.8 µM and 39 µM | < 0.3 µM | – |
| C=CCOc1cccc(C2(O)NC(=O)c3cnccc32)c1 (centres undefined) | 1300 µM | 23% | – | – | – |
| CCCCCCCCCCCCOc1cccc(C2(O)NC(=O)c3c[n+](CC(=O)OCC)ccc32)c1 (centres undefined) | – | 35% | – | – | – |
| CCCCCCCCCCCCOc1cccc(C(=O)C2C=CN(CC(=O)OCCCO)C=C2C(N)=O)c1 (centres undefined) | – | 3% | – | – | – |
| O=C1NC(O)(c2cccc(O)c2)c2ccncc21 (centres undefined) | 300 µM | 17% | – | – | – |
